In brackets after ≈: the same amount, converted by molar mass.
Tests used:
Assay type in all cases: functional
Biomphalaria alexandrina [1] = assay: Molluscicidal activity against Biomphalaria alexandrina assessed as number of dead snail per 10 snails at 14 ppm after 24 hrs
Method in brief: (§1)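 Field-collected B. alexandrina snails held 45 days in the lab, fed daily on lettuce, and checked free of parasitic infection. Compound mixed with a few drops of Tween 20, then suspended in untreated raw River Nile water at seven concentrations of 4–16 ppm, in aerated glass jars. Ten snails of similar size (ca. 7 mm) per jar, kept 24 h at ambient temperature. Run three times and the mean number killed taken. LC50 and LC90 were derived from this mortality. Control was water with Tween 20. Follows WHO guidelines.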

Biomphalaria alexandrina [2] = assay: Molluscicidal activity against Biomphalaria alexandrina assessed as number of dead snail per 10 snails at 12 ppm after 24 hrs; method in brief: as §1
Biomphalaria alexandrina [3] = assay: Molluscicidal activity against Biomphalaria alexandrina assessed as number of dead snail per 10 snails at 16 ppm after 24 hrs; method in brief: as §1
Biomphalaria alexandrina [4] = assay: Molluscicidal activity against Biomphalaria alexandrina assessed as number of dead snail per 10 snails at 8 ppm after 24 hrs; method in brief: as §1
Biomphalaria alexandrina [5] = assay: Molluscicidal activity against Biomphalaria alexandrina after 24 hrs; conditions: for LC50: Biomphalaria alexandrina, 24 h; method in brief: as §1
Biomphalaria alexandrina [6] = assay: Molluscicidal activity against Biomphalaria alexandrina assessed as number of dead snail per 10 snails at 6 ppm after 24 hrs; method in brief: as §1
Biomphalaria alexandrina [7] = assay: Molluscicidal activity against Biomphalaria alexandrina assessed as number of dead snail per 10 snails at 4 ppm after 24 hrs; method in brief: as §1
Biomphalaria alexandrina [8] = assay: Molluscicidal activity against Biomphalaria alexandrina assessed as number of dead snail per 10 snails at 10 ppm after 24 hrs; method in brief: as §1

Structure (SMILES): CC(=O)/C(C(=O)c1ccccc1)=C1/SC(C(=O)c2ccccc2)=NN1c1ccc(C)cc1
- Activity (Biomphalaria alexandrina [1]): 10
- Activity (Biomphalaria alexandrina [2]): 10
- Activity (Biomphalaria alexandrina [3]): 10
- Activity (Biomphalaria alexandrina [4]): 5
- LC90 (Biomphalaria alexandrina [5]): 9 ppm
- LC50 (Biomphalaria alexandrina [5]): 5.5 µg/mL (≈ 12.5 µM)
- Activity (Biomphalaria alexandrina [6]): 3
- Activity (Biomphalaria alexandrina [7]): 2
- Activity (Biomphalaria alexandrina [8]): 8

Structure (SMILES): COc1ccc(N2N=C(C(=O)c3ccccc3)S/C2=C(/C(C)=O)C(=O)c2ccccc2)cc1
- Activity (Biomphalaria alexandrina [1]): 10
- Activity (Biomphalaria alexandrina [2]): 10
- Activity (Biomphalaria alexandrina [3]): 10
- Activity (Biomphalaria alexandrina [4]): 4
- LC90 (Biomphalaria alexandrina [5]): 11 ppm
- LC50 (Biomphalaria alexandrina [5]): 6 µg/mL (≈ 13.1 µM)
- Activity (Biomphalaria alexandrina [6]): 3
- Activity (Biomphalaria alexandrina [7]): 1
- Activity (Biomphalaria alexandrina [8]): 7

Structure (SMILES): Cc1n[nH]c(Nc2ccccc2)c1C(=O)c1ccccc1
- Activity (Biomphalaria alexandrina [1]): 10
- Activity (Biomphalaria alexandrina [2]): 9
- Activity (Biomphalaria alexandrina [3]): 10
- Activity (Biomphalaria alexandrina [4]): 4
- LC90 (Biomphalaria alexandrina [5]): 18 ppm
- LC50 (Biomphalaria alexandrina [5]): 13 µg/mL (≈ 46.9 µM)
- Activity (Biomphalaria alexandrina [6]): 3
- Activity (Biomphalaria alexandrina [7]): 1
- Activity (Biomphalaria alexandrina [8]): 8

Structure (SMILES): O=C(Nc1cc(Cl)c([N+](=O)[O-])cc1Cl)c1ccccc1O
- LC100 (Biomphalaria alexandrina [5]): 1 ppm

Structure (SMILES): CCOC(=O)c1sc(Nc2ccccc2)c(C(=O)c2ccccc2)c1C
- Activity (Biomphalaria alexandrina [1]): 4
- Activity (Biomphalaria alexandrina [2]): 2
- Activity (Biomphalaria alexandrina [3]): 10
- Activity (Biomphalaria alexandrina [4]): 1
- LC90 (Biomphalaria alexandrina [5]): 20 ppm
- LC50 (Biomphalaria alexandrina [5]): 18 µg/mL (≈ 49.3 µM)
- Activity (Biomphalaria alexandrina [6]): 1
- Activity (Biomphalaria alexandrina [7]): 0
- Activity (Biomphalaria alexandrina [8]): 2

Structure (SMILES): CC(=O)/C(C(=O)c1ccccc1)=C1/SC(C(=O)c2ccccc2)=NN1c1ccccc1
- Activity (Biomphalaria alexandrina [1]): 10
- Activity (Biomphalaria alexandrina [2]): 9
- Activity (Biomphalaria alexandrina [3]): 10
- Activity (Biomphalaria alexandrina [4]): 4
- LC90 (Biomphalaria alexandrina [5]): 10 ppm
- LC50 (Biomphalaria alexandrina [5]): 8 µg/mL (≈ 18.8 µM)
- Activity (Biomphalaria alexandrina [6]): 2
- Activity (Biomphalaria alexandrina [7]): 2
- Activity (Biomphalaria alexandrina [8]): 6

Structure (SMILES): CC(=O)c1sc(Nc2ccccc2)c(C(=O)c2ccccc2)c1C
- Activity (Biomphalaria alexandrina [1]): 10
- Activity (Biomphalaria alexandrina [2]): 8
- Activity (Biomphalaria alexandrina [3]): 10
- Activity (Biomphalaria alexandrina [4]): 5
- LC90 (Biomphalaria alexandrina [5]): 22 ppm
- LC50 (Biomphalaria alexandrina [5]): 16 µg/mL (≈ 47.7 µM)
- Activity (Biomphalaria alexandrina [6]): 3
- Activity (Biomphalaria alexandrina [7]): 1
- Activity (Biomphalaria alexandrina [8]): 8

Structure (SMILES): Cc1c(C(=O)c2ccccc2)sc(Nc2ccccc2)c1C(=O)c1ccccc1
- Activity (Biomphalaria alexandrina [1]): 10
- Activity (Biomphalaria alexandrina [2]): 9
- Activity (Biomphalaria alexandrina [3]): 10
- Activity (Biomphalaria alexandrina [4]): 5
- LC90 (Biomphalaria alexandrina [5]): 20 ppm
- LC50 (Biomphalaria alexandrina [5]): 15.6 µg/mL (≈ 39.2 µM)
- Activity (Biomphalaria alexandrina [6]): 4
- Activity (Biomphalaria alexandrina [7]): 1
- Activity (Biomphalaria alexandrina [8]): 6

Structure (SMILES): Cc1c(C(=O)O)sc(Nc2ccccc2)c1C(=O)c1ccccc1
- Activity (Biomphalaria alexandrina [1]): 8
- Activity (Biomphalaria alexandrina [2]): 6
- Activity (Biomphalaria alexandrina [3]): 10
- Activity (Biomphalaria alexandrina [4]): 3
- LC90 (Biomphalaria alexandrina [5]): 23 ppm
- LC50 (Biomphalaria alexandrina [5]): 19 µg/mL (≈ 56.3 µM)
- Activity (Biomphalaria alexandrina [6]): 2
- Activity (Biomphalaria alexandrina [7]): 1
- Activity (Biomphalaria alexandrina [8]): 5

Source: ChEMBL document CHEMBL1138573, “Synthesis and molluscicidal activity of some new thiophene, thiadiazole and pyrazole derivatives” (2009)
